Source: ChEMBL document CHEMBL4765238, “Structure-Based Discovery and Optimization of Benzo[ d]isoxazole Derivatives as Potent and Selective BET Inhibitors for Potential Treatment of Castration-Resistant Prostate Cancer (CRPC)” (J Med Chem, 2018)

How the values were obtained:
[1] = biological target: T1, Bromodomain-containing protein 4 (Homo sapiens, UniProt O60885); assay: Inhibition of HYSGRGK(Ac)GGK(Ac)GLGK(Ac)GGAK(Ac)RHRK(Biotin)-OH binding to recombinant human His6-tagged BRD4 bromodomain 1 (N44 to E168 residues) expressed in Escherichia coli BL21 (DE3) cells measured after 2 hrs by Alphascreen assay
[2] = biological target: T1, Bromodomain-containing protein 4; assay: Binding affinity to human recombinant His6-tagged BRD4 bromodomain 1 (N44 to E168 residues) expressed in Escherichia coli BL21 (DE3) cells assessed as change in melting temperature at 200 uM incubated for 30 mins by SYPRO orange dye based thermal shift assay
Outline: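 Thermal shift assay measuring change in melting temperature of each isolated bromodomain module in the presence of compound versus without.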

[3] = biological target: T1, Bromodomain-containing protein 4; assay: Inhibition of BRD4 bromodomain 1 (unknown origin) by fluorescence polarization assay
VCaP = assay: cells; settings: Homo sapiens, 144 h, read-out: INH
LNCaP C4-2B = assay: Antiproliferative activity against AR-positive human C4-2B cells assessed as reduction in cell viability incubated for 96 hrs by cell-titer glo assay; type: functional, cell-based
Outline: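 Prostate cancer cells treated across a concentration range; viability read by CellTiter-Glo luminescence; experiments in triplicate; IC50 derived from the dose–response curves.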

`CCC(C)n1c(-c2ccc3onc(C)c3c2)nc2ccc(N3CCOCC3)cc21` (stereo not drawn) was tested, and the IC50 [1] was 3620 nM and the ΔTm [2] was 4.8 °C.

Compound `COC(=O)c1ccccc1S(=O)(=O)Nc1cc2c(C)noc2cc1C` has an IC50 [1] of 6930 nM and a ΔTm [2] of 3 °C.

`COc1ccc(S(=O)(=O)Nc2cc3c(C)noc3cc2C)cc1` was tested, and the IC50 [1] was > 20000 nM and the ΔTm [2] was 1.5 °C.

`CCCS(=O)(=O)Nc1cc2c(C)noc2cc1C` showed an IC50 [1] of 2470 nM and a ΔTm [2] of 4.5 °C.

`COc1ccc(OC)c(S(=O)(=O)Nc2cc3c(C)noc3cc2C)c1` was tested, and the IC50 [1] was 10700 nM and the ΔTm [2] was 2 °C.

`COc1cc2onc(C)c2cc1NS(=O)(=O)c1ccccc1Cl` gave an IC50 [1] of 220 nM and a ΔTm [2] of 7.8 °C.

Work on `Cc1cc2onc(C)c2cc1NS(=O)(=O)c1ccccc1` yielded an IC50 [1] of 4960 nM and a ΔTm [2] of 2 °C.

For `Cc1cc2onc(C)c2cc1NS(=O)(=O)c1ccc(Cl)cc1`, the IC50 [1] was > 20000 nM and the ΔTm [2] was 1 °C.

`Cc1cc2onc(C)c2cc1NS(=O)(=O)C1CCCCC1` was tested, and the IC50 [1] was 2240 nM and the ΔTm [2] was 4.5 °C.

Work on `Cc1cc2onc(C)c2cc1NS(=O)(=O)c1cccc(Cl)c1Cl` yielded an IC50 [1] of 3550 nM and a ΔTm [2] of 4 °C.

Work on `CCCn1c(-c2cc(Br)c3onc(C)c3c2)nc2ccc(N3CCOCC3)cc21` yielded an IC50 [1] of 1800 nM and a ΔTm [2] of 6.2 °C.

Compound `COc1ccccc1S(=O)(=O)Nc1cc2c(C)noc2cc1C` has an IC50 [1] of 830 nM and a ΔTm [2] of 6.6 °C.

Work on `COc1ccc(Br)cc1S(=O)(=O)Nc1cc2c(C)noc2cc1C` yielded an IC50 [1] of 620 nM and a ΔTm [2] of 7.5 °C.

`COc1ccc(Br)cc1S(=O)(=O)Nc1cc2c(C)noc2cc1OCC(=O)NCCN1CCOCC1` showed an IC50 [1] of 2270 nM and a ΔTm [2] of 4.8 °C.

`CCCCn1c(-c2cc(Br)c3onc(C)c3c2)nc2ccc(N3CCOCC3)cc21` showed an IC50 [1] of 520 nM and a ΔTm [2] of 7.2 °C.

In the case of `CCCCS(=O)(=O)Nc1cc2c(C)noc2cc1C`, the IC50 [1] is reported as 2550 nM and the ΔTm [2] is reported as 5 °C.

In the case of `Cc1cc2onc(C)c2cc1NS(=O)(=O)c1ccc([N+](=O)[O-])cc1`, the IC50 [1] is reported as > 20000 nM and the ΔTm [2] is reported as 0.5 °C.

Compound `Cc1noc2ccc(-c3nc4ccc(N5CCOCC5)cc4n3Cc3ccccc3)cc12` has an IC50 [1] of 1670 nM and a ΔTm [2] of 6 °C.

For `Cc1cc2onc(C)c2cc1NS(=O)(=O)C1CCCC1`, the IC50 [1] was 3050 nM and the ΔTm [2] was 5 °C.

`COCCn1c(-c2cc(Br)c3onc(C)c3c2)nc2ccc(N3CCOCC3)cc21` was tested, and the IC50 [1] was > 20000 nM and the ΔTm [2] was 4.5 °C.

`Cc1cc2onc(C)c2cc1NS(=O)(=O)c1ccc(F)cc1` gave an IC50 [1] of 9820 nM and a ΔTm [2] of 2 °C.

With `CCS(=O)(=O)Nc1cc2c(C)noc2cc1C` the IC50 [1] was 5300 nM and the ΔTm [2] was 3 °C.

`Cc1noc2c(Br)cc(-c3nc4ccc(N5CCOCC5)cc4n3CC3CC3)cc12` gave an IC50 [1] of 2360 nM and a ΔTm [2] of 6 °C.

With `Cc1cc2onc(C)c2cc1NS(=O)(=O)c1ccccc1Br` the IC50 [1] was 1840 nM and the ΔTm [2] was 4.4 °C.

Compound `COc1ccc(C)cc1S(=O)(=O)Nc1cc2c(C)noc2cc1C` has an IC50 [1] of 2130 nM and a ΔTm [2] of 4.6 °C.

With `COCCn1c(-c2ccc3onc(C)c3c2)nc2ccc(N3CCOCC3)cc21` the IC50 [1] was 4420 nM and the ΔTm [2] was 5 °C.

In the case of `CCOc1cc2onc(C)c2cc1NS(=O)(=O)c1cc(Br)ccc1OC`, the IC50 [1] is reported as 150 nM and the ΔTm [2] is reported as 9.2 °C.

`Cc1noc2c(Br)cc(-c3nc4ccc(N5CCOC[C@@H]5C)cc4n3CC3CCCCC3)cc12` was tested, and the IC50 [1] was 320 nM and the ΔTm [2] was 7.2 °C.

`Cc1cc2onc(C)c2cc1NS(=O)(=O)c1ccccc1C(=O)O` showed an IC50 [1] of 5810 nM and a ΔTm [2] of 3.8 °C.

`Cc1cc2onc(C)c2cc1NS(=O)(=O)c1c(Cl)cccc1Cl` was tested, and the IC50 [1] was > 20000 nM and the ΔTm [2] was 1.1 °C.

For `CCNC(=O)COc1cc2onc(C)c2cc1NS(=O)(=O)c1cc(Br)ccc1OC`, the IC50 [1] was 1600 nM and the ΔTm [2] was 5.1 °C.

For `COc1ccc(Br)cc1S(=O)(=O)Nc1cc2c(C)noc2cc1O`, the IC50 [1] was 230 nM and the ΔTm [2] was 9.2 °C.

In the case of `COc1cc2onc(C)c2cc1NS(=O)(=O)c1cc(Cl)ccc1Cl`, the IC50 [1] is reported as 440 nM and the ΔTm [2] is reported as 7.3 °C.

`COc1ccc(Br)cc1S(=O)(=O)Nc1cc2c(C)noc2cc1OCC(=O)O` gave an IC50 [1] of 580 nM and a ΔTm [2] of 6.2 °C.

`COc1cc2onc(C)c2cc1NS(=O)(=O)c1cc(C)ccc1OC` gave an IC50 [1] of 470 nM and a ΔTm [2] of 7.8 °C.

With `COc1cc2onc(C)c2cc1NS(=O)(=O)c1cc(Cl)ccc1OC` the IC50 [1] was 160 nM and the ΔTm [2] was 8.7 °C.

`Cc1cc2onc(C)c2cc1NS(=O)(=O)c1ccccc1Cl` showed an IC50 [1] of 1590 nM and a ΔTm [2] of 5.2 °C.

Work on `CCOC(=O)C[C@@H]1N=C(c2ccc(Cl)cc2)c2cc(OC)ccc2-n2c(C)nnc21` yielded an IC50 [3] of 631 nM.

`Cc1noc2ccc(-c3nc4ccc(N5CCOCC5)cc4n3CC3CC3)cc12` showed an IC50 [1] of 1410 nM and a ΔTm [2] of 6.5 °C.

`COc1ccc(Br)cc1S(=O)(=O)Nc1cc2c(C)noc2cc1OCC(=O)NCCNC(C)=O` showed an IC50 [1] of 750 nM and a ΔTm [2] of 5.4 °C.

For `Cc1noc2ccc(-c3nc4ccc(N5CCOCC5)cc4n3CC3CCCCC3)cc12`, the IC50 [1] was 180 nM and the ΔTm [2] was 5.4 °C.

`Cc1cc2onc(C)c2cc1NS(=O)(=O)c1cc(Cl)ccc1Cl` showed an IC50 [1] of 2350 nM and a ΔTm [2] of 5 °C.

`CCCOc1cc2onc(C)c2cc1NS(=O)(=O)c1cc(Br)ccc1OC` gave an IC50 [1] of 420 nM and a ΔTm [2] of 6 °C.

Work on `COc1ccc(Cl)cc1S(=O)(=O)Nc1cc2c(C)noc2cc1C` yielded an IC50 [1] of 1050 nM and a ΔTm [2] of 6.5 °C.

With `CCCCn1c(-c2ccc3onc(C)c3c2)nc2ccc(N3CCOCC3)cc21` the IC50 [1] was 1160 nM and the ΔTm [2] was 5.9 °C.

`CNC(=O)c1ccc(N2C(=S)N(c3ccc(C#N)c(C(F)(F)F)c3)C(=O)C2(C)C)cc1F` [ENZALUTAMIDE] was tested, and the inhibition at 33 µM (VCaP) was 50% and the IC50 (LNCaP C4-2B) was 18000 nM.

In the case of `CCCn1c(-c2ccc3onc(C)c3c2)nc2ccc(N3CCOCC3)cc21`, the IC50 [1] is reported as 1370 nM and the ΔTm [2] is reported as 6.5 °C.
